How the values were obtained:
HT-29 = assay: Growth inhibition of human HT29 cells; type: functional
MDA-MB-435 = assay: Growth inhibition of human MDA-MB-435 cells; type: functional
MDA-MB-231 = assay: Growth inhibition of human MDA-MB-231 cells; type: functional
UACC-257 = assay: Growth inhibition of human UACC257 cells; type: functional
UO-31 = assay: Growth inhibition of human UO31 cells; type: functional
SK-MEL-5 = assay: Growth inhibition of human SK-MEL-5 cells; type: functional
PC-3 = assay: Growth inhibition of human PC3 cells; type: functional
T47D = assay: Growth inhibition of human T47D cells; type: functional
A549 = assay: Growth inhibition of human A549 cells; type: functional
BT-549 = assay: Growth inhibition of human BT549 cells; type: functional
SK-OV-3 = assay: Growth inhibition of human SKOV3 cells; type: functional
HCT-116 = assay: Growth inhibition of human HCT116 cells; type: functional
IGROV-1 = assay: Growth inhibition of human IGROV1 cells; type: functional
HCT-15 = assay: Growth inhibition of human HCT15 cells; type: functional
[1] = Growth inhibition of human HL60(TB) cells; type: functional, HL-60(TB)
NCI-H226 = assay: Growth inhibition of human NCI-H226 cells; type: functional
MCF7 = assay: Growth inhibition of human MCF7 cells; type: functional
[2] = Growth inhibition of human OVACR3 cells; type: functional
NCI-H23 = assay: Growth inhibition of human NCI-H23 cells; type: functional
SF-268 = assay: Growth inhibition of human SF268 cells; type: functional
NCI-H460 = assay: Cytotoxicity against human NCI-H460 cells after 48 hrs by MTT assay; type: functional; settings: NCI-H460, 48 h, read-out: LC50 (the source's name)
Summary of the method: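 Cells seeded at 6000/well and grown 24 h, then given test chemicals dissolved in DMSO and diluted in serum-free medium (DMSO under 0.5% final). Viability read by MTT reduction after 48 h exposure; LC50 reported. Method follows Alley et al.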

SR = assay: Growth inhibition of human SR cells; type: functional
SK-MEL-2 = assay: Growth inhibition of human SK-MEL-2 cells; type: functional
NCI-H322M = assay: Growth inhibition of human NCI-H322M cells; type: functional
SK-MEL-28 = assay: Growth inhibition of human SK-MEL-28 cells; type: functional
SNB-19 = assay: Growth inhibition of human SNB19 cells; type: functional
K562 = assay: Growth inhibition of human K562 cells; type: functional
HOP-62 = assay: Growth inhibition of human HOP62 cells; type: functional
[3] = read-out: pLC50 (the source's name) (converted)

CC/C=C(\C)[C@H]1OC(=O)[C@H](C)N(C)C(=O)[C@H](C(C)C)NC(=O)CN(C)C(=O)[C@H]([C@H](C)CC)N(C)C(=O)[C@H](C(C)C)NC(=O)[C@@H]([C@@H](C)CC)OC(=O)/C(C)=C/C[C@H](O)[C@@H]1C [AURILIDE B]
CC50 (HT-29; [3]): > 100000 nM | TGI (HT-29; read-out: pTGI): > 100000 nM | GI50 (MDA-MB-435): < 10 nM | TGI (MDA-MB-435; read-out: pTGI): < 10 nM | GI50 (MDA-MB-231): < 10 nM | TGI (MDA-MB-231; read-out: pTGI): < 10 nM | GI50 (UACC-257): < 10 nM | CC50 (UACC-257; [3]): < 10 nM | TGI (UACC-257; read-out: pTGI): < 10 nM | GI50 (UO-31): < 10 nM | CC50 (UO-31; [3]): < 10 nM | TGI (UO-31; read-out: pTGI): < 10 nM | GI50 (SK-MEL-5): 219 nM | CC50 (SK-MEL-5; [3]): 3020 nM | TGI (SK-MEL-5; read-out: pTGI (converted)): 490 nM | GI50 (PC-3): < 10 nM | CC50 (PC-3; [3]): < 10 nM | TGI (PC-3; read-out: pTGI): < 10 nM | GI50 (T47D): < 10 nM | CC50 (T47D; [3]): > 100000 nM | GI50 (A549): < 10 nM | CC50 (A549; [3]): < 10 nM | TGI (A549; read-out: pTGI): < 10 nM | GI50 (BT-549): < 10 nM | GI50 (SK-OV-3): < 10 nM | CC50 (SK-OV-3; [3]): 38900 nM | GI50 (HCT-116): < 10 nM | CC50 (HCT-116; [3]): < 10 nM | TGI (HCT-116; read-out: pTGI): < 10 nM | GI50 (IGROV-1): < 10 nM | CC50 (IGROV-1; [3]): > 100000 nM | TGI (IGROV-1; read-out: pTGI): < 10 nM | GI50 (HCT-15): < 10 nM | CC50 (HCT-15; [3]): > 100000 nM | TGI (HCT-15; read-out: pTGI (converted)): 170 nM | GI50 ([1]; HL-60): < 10 nM | CC50 ([1]; HL-60, read-out: pLC50 (the source's name) (converted)): < 10 nM | TGI ([1]; HL-60, read-out: pTGI): < 10 nM | GI50 (NCI-H226): < 10 nM | CC50 (NCI-H226; [3]): < 10 nM | TGI (NCI-H226; read-out: pTGI): < 10 nM | GI50 (MCF7): < 10 nM | CC50 (MCF7; [3]): > 100000 nM | TGI (MCF7; read-out: pTGI (converted)): 19100 nM | GI50 [2]: < 10 nM | TGI ([2]; read-out: pTGI): < 10 nM | GI50 (NCI-H23): < 10 nM | CC50 (NCI-H23; [3]): < 10 nM | TGI (NCI-H23; read-out: pTGI): < 10 nM | GI50 (SF-268): < 10 nM | CC50 (SF-268; [3]): 794 nM | CC50 (NCI-H460): 40 nM | GI50 (SR): < 10 nM | CC50 (SR; [3]): < 10 nM | TGI (SR; read-out: pTGI): < 10 nM | GI50 (SK-MEL-2): < 10 nM | CC50 (SK-MEL-2; [3]): > 100000 nM | TGI (SK-MEL-2; read-out: pTGI): < 10 nM | GI50 (NCI-H322M): < 10 nM | TGI (NCI-H322M; read-out: pTGI): < 10 nM | GI50 (SK-MEL-28): < 10 nM | CC50 (SK-MEL-28; [3]): > 100000 nM | TGI (SK-MEL-28; read-out: pTGI): < 10 nM | GI50 (SNB-19): < 10 nM | CC50 (SNB-19; [3]): > 100000 nM | TGI (SNB-19; read-out: pTGI (converted)): 19.9 nM | GI50 (K562): < 10 nM | CC50 (K562; [3]): 100 nM | TGI (K562; read-out: pTGI): < 10 nM | GI50 (HOP-62): < 10 nM | CC50 (HOP-62; [3]): < 10 nM | TGI (HOP-62; read-out: pTGI): < 10 nM

— ChEMBL document CHEMBL1157311, “Aurilides B and C, cancer cell toxins from a Papua New Guinea collection of the marine cyanobacterium Lyngbya majuscula” (2006)
